CaV13 ICDI inh: Primary screen for inhibitors of IQ motif and Ca2+-dependent inactivation inhibitor domain binding in CACNA1D, Förster resonance energy transfer in living cells, …; HEK cells, CFP/YFP FRET ICDI-IQ, plate reader, 10 min; percent FRET-ratio fall versus neutral wells; inhibition, % at 12.3 µM; 340,000 tested, 0.098% active; AID 743397;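 active = mean replicate inhibition of at least 30% and at least 1% of replicates passing that level; inconclusive = only one of the two criteria is met; inactive = neither criterion is met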;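 also: 0% = median of the neutral control wells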
S100A4 MyoIIA: S100A4-myosin IIA interaction inhibition; P26447; S100A4/TAMRA-MyoIIA peptide fluorescence polarization; inhibition, % at 10.7 µM; 360,000 tested, 0.14% active;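 active = mean inhibition of at least 70% across replicates, with every replicate also reaching that level; inconclusive = mean inhibition reaches 70% but some replicates fall short; inactive = mean inhibition below 70%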
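Material: human S100A4 monomer with TAMRA-labelled myosin IIA peptide; buffer or medium: HEPES pH 7.2 with CaCl2, KCl, NaCl, DTT, Triton; compound dosing: one concentration per compound; schedule: 5 min incubation before reading; benchmarks: neutral control DMSO, positive control TFP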
SIRT5 inh: sirtuin-5 (human) deacylase inhibition. 330,000 tested, 1.1% active. inhibition, % at 15 µM. Purified SirT5, succinyl-peptide AMC, trypsin-coupled fluorescence. AID 652115; in the data active = inhibition above about 15%; inconclusive = no clear call, values can overlap the other calls
MLL AF4-AF9 inh: MLL-AF4/AF9 protein interaction inhibition. 350,000 tested, 0.47% active. P42568. inhibition, % at 10 µM. AlphaScreen, biotin-AF4 peptide binding to FLAG-AF9;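 active = every replicate reaching a set inhibition limit, whatever the replicate mean, cut at about 25% in these data; inconclusive = mean inhibition reaches that limit but some replicates miss it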;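 also: 0% = plate neutral control median and 100% = total signal loss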
Target sequence (P42568 whole entry, looked up): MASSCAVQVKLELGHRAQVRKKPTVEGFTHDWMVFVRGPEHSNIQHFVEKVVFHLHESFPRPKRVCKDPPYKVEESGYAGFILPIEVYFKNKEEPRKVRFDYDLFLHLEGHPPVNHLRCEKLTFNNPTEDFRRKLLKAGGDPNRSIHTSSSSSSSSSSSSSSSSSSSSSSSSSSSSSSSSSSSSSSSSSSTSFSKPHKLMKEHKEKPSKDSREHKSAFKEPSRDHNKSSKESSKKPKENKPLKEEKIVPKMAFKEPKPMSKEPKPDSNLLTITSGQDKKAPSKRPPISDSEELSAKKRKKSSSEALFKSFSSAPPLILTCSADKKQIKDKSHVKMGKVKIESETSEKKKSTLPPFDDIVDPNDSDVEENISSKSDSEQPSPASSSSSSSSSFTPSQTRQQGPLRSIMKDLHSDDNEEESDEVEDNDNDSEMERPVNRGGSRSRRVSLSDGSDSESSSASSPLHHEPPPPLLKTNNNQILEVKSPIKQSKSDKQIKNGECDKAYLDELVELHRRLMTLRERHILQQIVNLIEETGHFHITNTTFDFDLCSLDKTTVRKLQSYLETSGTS
DENV2 CPE rescue: protects cells from dengue virus 2 cytopathic effect; AID 651640; 350,000 tested, 1.7% active; DENV2-infected cells, cytopathic effect rescue, plate reader; CPE inhibition, % at 9.99 µM; in the data active = CPE inhibition above about 20%, passing the limit was not always enough; inconclusive = no clear call, values can overlap the other calls; tested in BHK-21 cells;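 also: 0% = median of neutral control wells and 100% = median of positive control wells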
The depositor's hits bear a star; ? = inconclusive; · = not tested or not shown. Rows were chosen to be rich in hits. Some 2.7% of all compounds tested hit in one or more screens of this group.

SMILES	CaV13 ICDI inh	S100A4 MyoIIA	SIRT5 inh	MLL AF4-AF9 inh	DENV2 CPE rescue
C[C@@H]1CN([C@@H](C)CO)S(=O)(=O)c2ccc(C#C[C@@H](C)O)cc2O[C@H]1CN(C)CC1CCCC1	·	2	4	-19	21*
COCC#Cc1ccc([C@H]2[C@H](CO)N3C(=O)CN(C(=O)C4CCCC4)C[C@@H]23)cc1	·	0	5	-2	12
C[C@@H]1CN([C@@H](C)CO)C(=O)Cc2cc(NC(=O)CCN3CCOCC3)ccc2O[C@@H]1CN(C)Cc1ccncc1	·	19	16*	1	4
Cc1ccc(S(=O)(=O)N[C@@H]2CC[C@H](CCn3cc(-c4cccc(F)c4)nn3)O[C@H]2CO)cc1	·	-7	-1	0	-3
Cc1ccn2c(Nc3ccccc3C)c(-c3ccccn3)nc2c1	-1	-10	-2	·	-14
Cc1cc(SCC(=O)OCC(=O)N(C)C2CCS(=O)(=O)C2)c(C)cc1Br (configuration not stated)	-6	-2	19*	-54	5
COc1cc(/C=C/C(=O)NC(C)C)ccc1OCc1ccccc1	-5	·	·	·	·
Cc1cc(N)n(-c2ccc(C)c(C)c2)n1	-7	-4	-4	2	6
O=C(NCC[C@@H]1CC[C@H](NS(=O)(=O)c2cccc(F)c2)[C@@H](CO)O1)C1CCC1	·	-5	5	-2	?
COc1ccc(C#Cc2ccc([C@@H]3[C@@H](CO)N4C(=O)CN(C(=O)c5ccncc5)C[C@@H]34)cc2)cc1	·	-1	0	-2	38*
COc1cccc(CNC(=O)c2cc3c(c(-c4cccc(-c5ccc(C#N)cc5)c4)n2)[C@H](CCO)N([S@@](=O)C(C)(C)C)C3)c1	·	-24	-1	5	3
O=C(C[C@@H]1C[C@@H]2c3cc(NS(=O)(=O)c4ccccc4)ccc3O[C@@H]2[C@@H](CO)O1)NC1CCCC1	·	-3	-4	1	-4
CCC(=O)NC[C@@H]1[C@@H](c2ccc(-c3ccc(OC)cc3)cc2)[C@@H](CO)N1C(C)=O	·	17	3	-2	42*
C[C@@H]1CN([C@@H](C)CO)C(=O)c2cc(N(C)C)ccc2O[C@H]1CN(C)Cc1ccc(Cl)c(Cl)c1	·	0	3	11	-3
CC(=O)N(C)C[C@@H]1Oc2ncc(-c3ccc(F)cc3)cc2C(=O)N([C@H](C)CO)C[C@H]1C	·	15	-6	-3	59*
O=C(CN1CCOCC1)NCC[C@H]1CC[C@@H](NC(=O)c2ccccc2F)[C@H](CO)O1	·	-4	-3	-1	-7
CN(C(=O)c1cccc(NC(=O)Cc2ccc(NC(=O)C3CCN(C(=O)C4CC4)CC3)cc2)c1)C1CCCC1	-10	3	0	-1	47*
CO[C@H]1CN(C)C(=O)c2cc(NC(C)=O)ccc2OC[C@@H](C)N(CCC(F)(F)F)C[C@H]1C	·	2	16*	-15	-3
C/C=C/c1ccc([C@@H]2[C@@H](CO)N3CCCCN(S(=O)(=O)c4ccc(F)cc4)C[C@H]23)cc1	·	-24	2	6	-14
Nc1ccc(-c2cc3ccccc3c(=O)o2)cc1	-44	3	·	2	67*
C[C@@H]1CN([C@H](C)CO)C(=O)c2cc(NS(C)(=O)=O)ccc2O[C@@H](C)CCCCO[C@H]1CN(C)C(=O)NC1CCCCC1	·	·	·	·	-3
Cc1ccccc1-c1ccc([C@@H]2[C@H](CO)N3CCCCN(C(=O)CN4CCOCC4)C[C@@H]23)cc1	·	-2	-3	1	-9
COc1ccc(NC(=O)c2cc(-c3cccs3)on2)c(OC)c1	-3	-6	2	34*	4
CC(C)CC#Cc1ccc2c(c1)O[C@@H](CN(C)Cc1ccc3c(c1)OCO3)[C@@H](C)CN([C@@H](C)CO)S2(=O)=O	·	3	14*	1	-2
Cc1ccc(F)cc1S(=O)(=O)N[C@H]1CCN(Cc2ccc(OC(C)C)cc2)C1	·	0	-2	4	29*
SMILES	CaV13 ICDI inh	S100A4 MyoIIA	SIRT5 inh	MLL AF4-AF9 inh	DENV2 CPE rescue
N=c1c(C(=O)NCC2CCCO2)cc2c(=O)n3ccccc3nc2n1Cc1ccc(Cl)cc1 (configuration not stated)	94*	2	-1	-23	0
COC(=O)C1=CN(C)C=C(C(=O)OC)C1c1ccccc1Cl	36*	·	·	·	·
CN(Cc1ccccc1)N=Nc1ccccc1	-15	-3	-3	1	7
CN(C)C(=O)C[C@H]1C=C[C@@H](NS(=O)(=O)c2ccccc2)[C@H](CO)O1	·	-23	1	0	18
COc1cccc(C(=O)Nc2ccc3c(c2)OC[C@@H](C)N(C(=O)C2CCOCC2)C[C@@H](C)[C@H](OC)CN(C)C3=O)c1	·	-39	·	-1	-1
Cc1noc(C)c1NC(=O)Nc1ccc2c(c1)C(=O)N([C@H](C)CO)C[C@H](C)[C@H](CN(C)Cc1ccc(C(F)(F)F)cc1)OCCCC[C@@H](C)O2	·	-24	0	1	1
COc1ccccc1S(=O)(=O)N[C@H]1C=C[C@@H](CC(=O)NCc2cc(F)cc(F)c2)O[C@H]1CO	·	-6	-3	-2	?
C[C@@H]1CN([C@@H](C)CO)C(=O)Cc2cc(NC(=O)c3ccncc3)ccc2O[C@H]1CN(C)Cc1ccc(C(=O)Nc2ccccc2N)cc1	·	4	0	-13	72*
Cc1nn(CC(=O)NCCCN2CCC(Cc3ccccc3)CC2)c(=O)c2cc(-c3ccccc3)nn12	-2	-4	25*	-1	12
COc1ccc(OCC(=O)Nc2ccc(N3CCCCC3)cc2)cc1	3	0	3	-2	·
CO[C@H]1CN(C)C(=O)c2ccc(NS(=O)(=O)CC(F)(F)F)cc2OC[C@H](C)N(C)C[C@@H]1C	·	-2	25*	-2	-4
CCNC(=O)C[C@H]1C=C[C@@H](NC(=O)NC2CCCCC2)[C@@H](CO)O1	·	-26	1	-5	5
Cc1ccc(S(=O)(=O)N[C@@H]2C=C[C@H](CC(=O)N3CCN(c4ccccc4)CC3)O[C@H]2CO)cc1	·	4	2	-1	-4
C[C@@H]1CCCCO[C@@H](CN(C)C(=O)CCCN(C)C)[C@@H](C)CN([C@H](C)CO)C(=O)c2cc(NC(=O)Nc3ccccc3)ccc2O1	·	-4	-6	-1	-3
CC1=C(C(=O)N(C(C)C)C(C)C)CC(CC(=O)NC2CCCCC2)C(=O)N1CCCN1CCCC1=O (configuration not stated)	-3	-3	33*	-2	3
CCCC(=O)Nc1nc(C)c(-c2csc(Nc3cc(OC)ccc3OC)n2)s1	-7	-4	·	·	-9
Cc1ccc(S(=O)(=O)N2CCC(=O)N(C(COCc3cccc(Cl)c3)Cc3ccccc3)CC2)cc1 (configuration not stated)	-6	·	·	·	·
C/C=C/c1cnc2c(c1)C(=O)N([C@H](C)CO)C[C@@H](C)[C@H](CN(C)C(=O)Nc1ccc(C(F)(F)F)cc1)O2	·	2	-3	1	-10
CCS(=O)(=O)Nc1ccc2c(c1)C(=O)N(C)C[C@H](OC)[C@@H](C)CN(C(C)=O)[C@@H](C)CO2	·	9	-4	2	-5

Compound activity (PubChem)
